Results as given in ChEMBL document CHEMBL1821634, “Design and synthesis of (+)-discodermolide-paclitaxel hybrids leading to enhanced biological activity” (J Med Chem, 2011).
Active and inactive are the calls of the source. The calls are words filed in the database; no cut-off is given here.

How the values were obtained:
MCF7 = assay: Antiproliferative activity against human MCF7 cells after 96 hrs by SRB method; format: functional, cell-based; conditions: MCF7, 96 h
In short: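 MCF-7 cells grown in RPMI plus 10% fetal bovine serum, seeded at 2000 per well. Increasing drug concentrations added 18 h post-plating. Incubation for 96 h at 37 °C, with the later fixation allowing for growth rate, then SRB staining. IC50 is the concentration giving 50% growth inhibition.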

A549 = assay: Antiproliferative activity against human A549 cells after 72 hrs by SRB method; format: functional, cell-based; conditions: A549, 72 h
In short: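 Cells kept in RPMI with 10% FBS; 800 A549 cells seeded per well, drugs added at increasing concentrations 18 h after plating. Incubated 72 h at 37 °C, then fixed and stained with SRB. IC50 taken as concentration inhibiting growth by 50%.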

Bos taurus = organism: Bos taurus; assay: Induction of bovine brain tubulin polymerization at 3 uM after 30 mins by SDS-PAGE
In short: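 Tubulin (2.5 μM) in 0.1 M MES, 1 mM EGTA, 1 mM MgCl₂ with 2 mM GTP, incubated with drug at 3 μM for 30 min at 37 °C. Polymer pelleted at 120000g, 37 °C, 1 h. Pellet dissolved in SDS sample buffer and analysed by SDS-PAGE.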

SMILES	IC50 (MCF7) [nM]	IC50 (A549) [nM]	Activity (Bos taurus)
C=C/C=C\[C@H](C)[C@H](OC(=O)NCCCCNC(=O)c1ccc(N=[N+]=[N-])cc1)[C@@H](C)[C@H](O)[C@@H](C)C/C(C)=C\[C@H](C)[C@@H](O)[C@@H](C)/C=C\[C@@H](O)C[C@@H]1OC(=O)[C@H](C)[C@@H](O)[C@H]1C	2.71	3.76	Active
C=C/C=C\[C@H](C)[C@H](OC(=O)NCCNC(=O)c1ccc(N=[N+]=[N-])cc1)[C@@H](C)[C@H](O)[C@@H](C)C/C(C)=C\[C@H](C)[C@@H](O)[C@@H](C)/C=C\[C@@H](O)C[C@@H]1OC(=O)[C@H](C)[C@@H](O)[C@H]1C	3.64	5.61	Active
C=C/C=C\[C@H](C)[C@H](OC(=O)NCCCNC(=O)c1ccc(C2(C(F)(F)F)N=N2)cc1)[C@@H](C)[C@H](O)[C@@H](C)C/C(C)=C\[C@H](C)[C@@H](O)[C@@H](C)/C=C\[C@@H](O)C[C@@H]1OC(=O)[C@H](C)[C@@H](O)[C@H]1C	1.92	2.64	Active
C=C/C=C\[C@H](C)[C@H](OC(N)=O)[C@@H](C)[C@H](O)[C@@H](C)C/C(C)=C\[C@H](C)[C@@H](O)[C@@H](C)/C=C\[C@@H](O)C[C@@H]1OC(=O)[C@H](C)[C@@H](O)[C@H]1C [DISERMOLIDE]	7.98	9.34	Active

The remaining compounds from weak to strong by IC50 (MCF7), led by results:

IC50 (MCF7) [nM]	IC50 (A549) [nM]	Activity (Bos taurus)	SMILES
1.9	1.21	Active	C=C/C=C\[C@H](C)[C@H](OC(=O)NCCCNC(=O)c1ccc(N=[N+]=[N-])cc1)[C@@H](C)[C@H](O)[C@@H](C)C/C(C)=C\[C@H](C)[C@@H](O)[C@@H](C)/C=C\[C@@H](O)C[C@@H]1OC(=O)[C@H](C)[C@@H](O)[C@H]1C
1.66	1.05	Active	C=C/C=C\[C@H](C)[C@H](OC(=O)NCCCNC(=O)c1cccc(N=[N+]=[N-])c1)[C@@H](C)[C@H](O)[C@@H](C)C/C(C)=C\[C@H](C)[C@@H](O)[C@@H](C)/C=C\[C@@H](O)C[C@@H]1OC(=O)[C@H](C)[C@@H](O)[C@H]1C
0.91	3.14	–	CC(=O)O[C@H]1C(=O)[C@@]2(C)[C@H]([C@H](OC(=O)c3ccccc3)[C@]3(O)C[C@H](OC(=O)[C@H](O)[C@@H](NC(=O)c4ccccc4)c4ccccc4)C(C)=C1C3(C)C)[C@]1(OC(C)=O)CO[C@@H]1C[C@@H]2O [PACLITAXEL]
